Assay outcomes: PubChem BioAssay, Sanford-Burnham Center for Chemical Genomics
Only some compounds are listed: those with a hit (about 1.6% of all), similar ones and a draw of the others.
FLuc stim CS – FLuc activators, initial screening, artefact control for FLuc-dependent activation tests, biochemical, ATPlite luminescence | ATPlite luciferase biochemical, 10 min; 0 = ATP-free wells, 1 = DMSO control | activation factor at 10 µM | 200,000 tested, under 10 active;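 active = luciferase activation factor, scaled between plate controls, of at least 2 with compound at 10 µM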
Target sequence (P08659 whole entry, looked up): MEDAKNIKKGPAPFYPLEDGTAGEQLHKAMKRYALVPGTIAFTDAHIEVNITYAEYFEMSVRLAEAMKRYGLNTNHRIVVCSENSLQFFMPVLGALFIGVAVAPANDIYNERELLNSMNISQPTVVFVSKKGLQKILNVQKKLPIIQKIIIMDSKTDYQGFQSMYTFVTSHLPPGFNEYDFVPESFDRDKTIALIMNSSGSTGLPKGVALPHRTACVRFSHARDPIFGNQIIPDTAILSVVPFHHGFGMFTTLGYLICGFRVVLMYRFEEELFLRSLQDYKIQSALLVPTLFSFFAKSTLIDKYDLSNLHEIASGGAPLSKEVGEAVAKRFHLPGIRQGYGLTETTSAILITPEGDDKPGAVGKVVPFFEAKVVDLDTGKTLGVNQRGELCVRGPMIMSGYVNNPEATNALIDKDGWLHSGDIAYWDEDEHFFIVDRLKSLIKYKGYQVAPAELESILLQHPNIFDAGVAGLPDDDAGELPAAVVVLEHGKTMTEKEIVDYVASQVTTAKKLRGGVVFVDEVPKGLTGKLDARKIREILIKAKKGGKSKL
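assay system = Luciferase/luciferin detection reagent, cell-free biochemical luciferase assay | also added = ATP substrate | times = 10 min post-reagent at room temperature | measured by = luminescence from luciferase reaction | measure = luciferase activation, seen as luminescence increase over controls | benchmarks = low control with PBS replacing ATP, high control enzyme plus ATP without compound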
PPC-1+TRAIL kill – compounds killing PPC-1 cancer cells with TRAIL present, primary screen, TRAIL potentiator project, ATPLite luminescence, uHTS; actives 0.41% (n = 220,000); AID 1443, 2008; PPC-1 cells + TRAIL, ATPLite viability luminescence; cell killing (% activity), % at 4 µM or 5 µM;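 active = cell killing above 50% in the first pass at 4 µM, then a duplicate retest at 5 µM averaging 50% or more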;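 note: plate controls were cells with TRAIL plus DMSO for no effect and medium-only wells lacking cells for full effect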
FLuc inh counter – firefly luciferase enzyme inhibitors, primary screen, artefact control for luciferase-based inhibitor screens, biochemical, luminescence, ATPLite. 10 min. inhibition, % at 10 µM. actives 1.5% (n = 200,000);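 active = inhibition above about 50% when tested at 10 µM, limit read from the data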
TRAIL sens C8 – viability loss with TRAIL in NB7+C8 cells, primary screen, TRAIL sensitizer project, cell-based, ATPlite luminescence; inhibition (viability loss, TRAIL sensitization), % at 10 µM; actives 1% (n = 360,000);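 active = compounds causing at least 50% loss of cell viability in the single-dose screen, relative to plate controls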
* hit, by the source's call.

Screening COc1cccc(/C=C/C(=O)c2c(O)cc(C)oc2=O)c1O returned FLuc stim CS 1, PPC-1+TRAIL kill -18, FLuc inh counter 5 and TRAIL sens C8 11.
COC(=O)Cc1[nH]n(-c2nc3ccccc3s2)c(=O)c1C(C)=O was read as FLuc stim CS 0.7, PPC-1+TRAIL kill 37, FLuc inh counter 33 and TRAIL sens C8 10.
`O=C(CN(C1CCCCC1)S(=O)(=O)c1ccc(F)cc1)Nc1ccc2c(c1)OCO2` gave FLuc stim CS 1.1, PPC-1+TRAIL kill -8, FLuc inh counter -9 and TRAIL sens C8 3.
For O=C(CCN1C(=O)c2ccccc2C1=O)Nc1ccc(-c2nc3ccccc3s2)cc1 the results were FLuc stim CS 0.9, PPC-1+TRAIL kill 1, FLuc inh counter 11 and TRAIL sens C8 69*.
For CC(=O)OCC(=O)Nc1ccccc1OC(F)F the results were FLuc stim CS 1, PPC-1+TRAIL kill -3, FLuc inh counter -4 and TRAIL sens C8 -3.
Cc1ccc(Nc2nc(-c3cccs3)cs2)nc1 was read as FLuc stim CS 0.2, PPC-1+TRAIL kill 30, FLuc inh counter 85* and TRAIL sens C8 65*.
N#C/C(=C\c1ccc(O)c([N+](=O)[O-])c1)c1nc2ccccc2s1 was read as FLuc stim CS 0.9, PPC-1+TRAIL kill 18, FLuc inh counter 10 and TRAIL sens C8 2.
For Cc1n[nH]c(=O)c2c(NC(=O)CSc3c(Cl)cccc3Cl)oc(C)c12 the results were TRAIL sens C8 -1.
For Cc1ccc(NC(=S)N2CCCC(c3nc4ccccc4[nH]3)C2)cc1 (configuration not stated) the results were FLuc stim CS 1, PPC-1+TRAIL kill -16, FLuc inh counter -2 and TRAIL sens C8 -3.
CCc1cc2c(COC(=O)CCNS(=O)(=O)c3cccc(C(F)(F)F)c3)cc(=O)oc2cc1O was read as TRAIL sens C8 54*.
`COc1ccc(Nc2nnc(-c3ccccc3)c3ccccc23)cc1C(=O)N1CCCCC1` gave FLuc stim CS 1.1, PPC-1+TRAIL kill 13, FLuc inh counter -5 and TRAIL sens C8 4.
Cc1onc(-c2ccccc2)c1C(=O)OCC(=O)NC(=O)c1ccccc1 was read as TRAIL sens C8 2.
`COc1cccc(C=Nc2cc(C)cc(C)c2)c1O` gave FLuc stim CS 1, PPC-1+TRAIL kill 27, FLuc inh counter -4 and TRAIL sens C8 2.
CC(=O)Nc1ccc(C(=O)OCC(=O)c2cccc([N+](=O)[O-])c2)cc1 was read as FLuc stim CS 1.1, PPC-1+TRAIL kill 15, FLuc inh counter -10 and TRAIL sens C8 1.
`Clc1ccc(OCCSc2ncccn2)c(Br)c1` gave FLuc stim CS 0.5, PPC-1+TRAIL kill 17, FLuc inh counter 54* and TRAIL sens C8 21.
O=C(Cc1ccc(Cl)cc1)Nc1ncc([N+](=O)[O-])s1 was read as FLuc stim CS 1.1, PPC-1+TRAIL kill 8, FLuc inh counter -5 and TRAIL sens C8 -17.
Screening O=C(Nc1ccc2c(c1)OCCO2)C1c2ccccc2OCC(=O)N1CCc1c[nH]c2ccccc12 (configuration not stated) returned TRAIL sens C8 -7.
Screening CCOc1nc(Nc2ccc(F)cc2)nc(N2CCN(c3ccc(OC)cc3)CC2)n1 returned FLuc stim CS 1.1, PPC-1+TRAIL kill 14, FLuc inh counter -7 and TRAIL sens C8 1.
Screening COC(=O)c1cccc(CSc2nc3ccccc3[nH]2)c1 returned FLuc stim CS 0.4, PPC-1+TRAIL kill 36, FLuc inh counter 60* and TRAIL sens C8 31.
For COC(=O)c1sc2nc3c(cc2c1N)CCCC3 the results were FLuc stim CS 0.4, PPC-1+TRAIL kill 18, FLuc inh counter 60* and TRAIL sens C8 30.
`O=C(N/N=C/c1cn(-c2ccccc2)nc1-c1cccs1)c1ccncc1` gave FLuc stim CS 0.9, PPC-1+TRAIL kill 23, FLuc inh counter 14 and TRAIL sens C8 4.
`O=C(c1cc(-c2ccc(Cl)cc2)on1)N1CCOCC1` gave FLuc stim CS 0.4, PPC-1+TRAIL kill 7, FLuc inh counter 60* and TRAIL sens C8 26.
`COc1cc(/C=N/O)ccc1OCc1ccc(Cl)cc1` gave FLuc stim CS 0.6, PPC-1+TRAIL kill 4 and FLuc inh counter 43.
Cc1ccc(N/C=C/C(=O)c2ccc(C)cc2)cc1 was read as FLuc stim CS 0.5, PPC-1+TRAIL kill 24, FLuc inh counter 51* and TRAIL sens C8 32.
`O=C(Nc1ccc(OC(=O)c2ccco2)cc1)c1ccco1` gave FLuc stim CS 0.3, PPC-1+TRAIL kill 34, FLuc inh counter 66* and TRAIL sens C8 10.
`C/C(=N\NC(=O)COc1ccc(C)cc1C(C)C)c1cc2ccccc2o1` gave FLuc stim CS 0.3, PPC-1+TRAIL kill 16, FLuc inh counter 72* and TRAIL sens C8 47.
Screening CN(c1cccc(NC(=O)COc2ccc(Cl)cc2Cl)c1)S(C)(=O)=O returned FLuc stim CS 0.3, PPC-1+TRAIL kill 36, FLuc inh counter 69* and TRAIL sens C8 57*.
`O=Cc1ccc(O)c2ncccc12` gave PPC-1+TRAIL kill 12 and TRAIL sens C8 56*.
For COCc1nn2c(N)c(-c3ccccc3)cnc2c1-c1ccccc1 the results were TRAIL sens C8 51*.
Screening O=C(/C=C/c1ccc(O)cc1)c1ccccc1 returned PPC-1+TRAIL kill 4 and TRAIL sens C8 12.
For CN(C)c1ccc(/C=C/c2nc3ccccc3c(=O)[nH]2)cc1 the results were TRAIL sens C8 91*.
For Fc1ccc(C(c2nnnn2C2CCCCC2)N2CCCC2)cc1 (configuration not stated) the results were FLuc stim CS 0.9, PPC-1+TRAIL kill -15, FLuc inh counter 6 and TRAIL sens C8 -12.
Screening Cc1cc(N)n2nc(-c3ccccc3)cc2n1 returned FLuc stim CS 0.1, PPC-1+TRAIL kill 68*, FLuc inh counter 91* and TRAIL sens C8 77*.
For Cc1ccc(C)c(NC(=O)COC(=O)c2ccc3c(c2)OCO3)c1 the results were FLuc stim CS 1, PPC-1+TRAIL kill 28, FLuc inh counter -3 and TRAIL sens C8 -4.
`Cc1ccc(NCc2nc3ccccc3n2C)cc1` gave FLuc stim CS 0.3, PPC-1+TRAIL kill 44, FLuc inh counter 70* and TRAIL sens C8 -7.
`O=C(COC(=O)c1ccc(S(=O)(=O)N2CCCC2)cc1)Nc1ccc(Cl)cc1` gave TRAIL sens C8 -6.
Screening Oc1c(CN2CCCCC2)cc(COCc2ccccc2)c2cccnc12 returned FLuc stim CS 1, PPC-1+TRAIL kill 15, FLuc inh counter -1 and TRAIL sens C8 56*.
`COc1ccc(CCN2C(=O)CS/C2=N\NC(=O)c2cccs2)cc1OC` gave FLuc stim CS 1, PPC-1+TRAIL kill 20, FLuc inh counter -1 and TRAIL sens C8 0.
For Cc1cccc(OCC(=O)O/N=C(\N)c2ccccn2)c1 the results were FLuc stim CS 0.9, PPC-1+TRAIL kill 8, FLuc inh counter 6 and TRAIL sens C8 1.
`Cc1cccc(CS(=O)(=O)c2ncc(Cl)c(C(=O)Nc3nnc(C(C)C)s3)n2)c1` gave TRAIL sens C8 95*.
For Cn1c(=O)c2c(nc(NCc3cccnc3)n2Cc2cccc(C(F)(F)F)c2)n(C)c1=O the results were FLuc stim CS 1.1, PPC-1+TRAIL kill 13, FLuc inh counter -7 and TRAIL sens C8 26.
